# Measurements as given in ChEMBL document CHEMBL2062460, “Disubstituted thiourea derivatives and their activity on CNS: synthesis and biological evaluation” (Eur J Med Chem, 2012).
# Active and inactive are the calls of the source. No cut-off for these calls is given here.
# Columns and labels:
# [1] = system: Staphylococcus aureus; assay: Antibacterial activity against methicillin-susceptible Staphylococcus aureus clinical isolate 256/08 after 18 hrs by twofold serial agar dilution technique; format: functional; details: clinical isolate 256/08, 18 h
# Method in brief: (§1)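 Clinical isolates came from patients in Warsaw Medical University Hospitals and were classed as methicillin-susceptible or -resistant. MIC was determined by twofold serial agar dilution on Mueller–Hinton II agar (CLSI), 3.125–400 µg/mL in agar, with compounds in methanol or DMSO. Inoculum was 10^4 CFU/mL and plates were read after 18 h at 35 °C.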
# [2] = system: Staphylococcus aureus; assay: Antibacterial activity against Staphylococcus aureus ATCC 25923 at 400 ug/disc after 18 hrs by disc diffusion method; format: functional; details: for zone of inhibition at 400 µg/disc: ATCC 25923, 18 h, read-out: DIZ
# Method in brief: (§2)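 Disc diffusion per CLSI on Mueller–Hinton II agar; 9 mm paper discs loaded from methanol or DMSO solutions to 400 µg per disc, dried; growth inhibition zone diameter read after 18 h at 35 °C.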
# [3] = system: Enterococcus hirae; assay: Antibacterial activity against Enterococcus hirae ATCC 10541 after 18 hrs by twofold serial agar dilution technique; format: functional; details: ATCC 10541, 18 h
# [4] = system: Staphylococcus aureus; assay: Antibacterial activity against Staphylococcus aureus NCTC 4163 at 400 ug/disc after 18 hrs by disc diffusion method; format: functional; details: for zone of inhibition at 400 µg/disc: NCTC 4163, 18 h, read-out: DIZ; method in brief: as §2
# [5] = system: Staphylococcus aureus; assay: Antibacterial activity against methicillin-susceptible Staphylococcus aureus clinical isolate 338/08 after 18 hrs by twofold serial agar dilution technique; format: functional; details: clinical isolate 338/08, 18 h; method in brief: as §1
# [6] = system: Bacillus cereus; assay: Antibacterial activity against Bacillus cereus ATCC 11778 after 18 hrs by twofold serial agar dilution technique; format: functional; details: ATCC 11778, 18 h
# [7] = system: Staphylococcus aureus; assay: Antibacterial activity against methicillin-resistant Staphylococcus aureus clinical isolate 307/08 after 18 hrs by twofold serial agar dilution technique; format: functional; details: clinical isolate 307/08, 18 h; method in brief: as §1
# [8] = system: Staphylococcus aureus; assay: Antibacterial activity against methicillin-susceptible Staphylococcus aureus clinical isolate 269/08 after 18 hrs by twofold serial agar dilution technique; format: functional; details: clinical isolate 269/08, 18 h; method in brief: as §1
# [9] = system: Staphylococcus aureus; assay: Antibacterial activity against methicillin-resistant Staphylococcus aureus clinical isolate 329/08 after 18 hrs by twofold serial agar dilution technique; format: functional; details: clinical isolate 329/08, 18 h; method in brief: as §1
# [10] = system: Staphylococcus epidermidis; assay: Antibacterial activity against Staphylococcus epidermidis ATCC 12228 after 18 hrs by twofold serial agar dilution technique; format: functional; details: ATCC 12228, 18 h
# Method in brief: (§3)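 Twofold serial agar dilution on Mueller–Hinton II agar, following CLSI guidelines. Compounds were dissolved in methanol or DMSO and tested at final agar concentrations of 3.125–400 µg/mL. Final inoculum was 10^4 CFU/mL.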
# [11] = system: Staphylococcus epidermidis; assay: Antibacterial activity against Staphylococcus epidermidis ATCC 12228 at 400 ug/disc after 18 hrs by disc diffusion method; format: functional; details: ATCC 12228, 18 h, read-out: DIZ; method in brief: as §2
# [12] = system: Bacillus cereus; assay: Antibacterial activity against Bacillus cereus ATCC 11778 at 400 ug/disc after 18 hrs by disc diffusion method; format: functional; details: ATCC 11778, 18 h, read-out: DIZ; method in brief: as §2
# [13] = system: Staphylococcus aureus; assay: Antibacterial activity against methicillin-resistant Staphylococcus aureus clinical isolate 309/08 after 18 hrs by twofold serial agar dilution technique; format: functional; details: clinical isolate 309/08, 18 h; method in brief: as §1
# [14] = system: Staphylococcus aureus; assay: Antibacterial activity against methicillin-susceptible Staphylococcus aureus clinical isolate 268/08 after 18 hrs by twofold serial agar dilution technique; format: functional; details: clinical isolate 268/08, 18 h; method in brief: as §1
# [15] = system: Pseudomonas aeruginosa; assay: Antibacterial activity against Pseudomonas aeruginosa ATCC 27853 at 400 ug/disc after 18 hrs by disc diffusion method; format: functional, organism-based; method in brief: as §2
# [16] = system: Staphylococcus aureus; assay: Antibacterial activity against methicillin-resistant Staphylococcus aureus clinical isolate 306/08 after 18 hrs by twofold serial agar dilution technique; format: functional; details: clinical isolate 306/08, 18 h; method in brief: as §1
# [17] = system: Staphylococcus aureus; assay: Antibacterial activity against methicillin-resistant Staphylococcus aureus clinical isolate 356/09 after 18 hrs by twofold serial agar dilution technique; format: functional; details: clinical isolate 356/09, 18 h; method in brief: as §1
# [18] = system: Staphylococcus aureus; assay: Antibacterial activity against Staphylococcus aureus ATCC 25923 after 18 hrs by twofold serial agar dilution technique; format: functional; details: ATCC 25923, 18 h; method in brief: as §3
# [19] = system: Micrococcus luteus; assay: Antibacterial activity against Micrococcus luteus ATCC 9341 after 18 hrs by twofold serial agar dilution technique; format: functional; details: ATCC 9341, 18 h
# [20] = system: Staphylococcus aureus; assay: Antibacterial activity against Staphylococcus aureus ATCC 29213 at 400 ug/disc after 18 hrs by disc diffusion method; format: functional; details: ATCC 29213, 18 h, read-out: DIZ; method in brief: as §2
# [21] = system: Staphylococcus aureus; assay: Antibacterial activity against methicillin-resistant Staphylococcus aureus clinical isolate 376/09 after 18 hrs by twofold serial agar dilution technique; format: functional; details: clinical isolate 376/09, 18 h; method in brief: as §1
# [22] = system: Staphylococcus aureus; assay: Antibacterial activity against Staphylococcus aureus ATCC 6538 at 400 ug/disc after 18 hrs by disc diffusion method; format: functional; details: for zone of inhibition at 400 µg/disc: ATCC 6538, 18 h, read-out: DIZ; method in brief: as §2
# [23] = system: Staphylococcus aureus; assay: Antibacterial activity against methicillin-susceptible Staphylococcus aureus clinical isolate 369/09 after 18 hrs by twofold serial agar dilution technique; format: functional; details: clinical isolate 369/09, 18 h; method in brief: as §1
# [24] = system: Candida albicans; assay: Antifungal activity against Candida albicans ATCC 10231 at 400 ug/disc after 18 hrs by disc diffusion method; format: functional, organism-based
# Method in brief: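 Yeasts tested by disc diffusion (CLSI) on RPMI agar with 2% glucose; 9 mm paper discs bearing 400 µg compound from methanol or DMSO solution; inhibition zone diameter read after 18 h at 35 °C.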
# [25] = system: Staphylococcus epidermidis; assay: Antibacterial activity against methicillin-resistant Staphylococcus epidermidis clinical isolate 343/09 after 18 hrs by twofold serial agar dilution technique; format: functional; details: clinical isolate 343/09, 18 h; method in brief: as §1
# [26] = system: Human immunodeficiency virus 1; assay: Antiviral activity against HIV1 infected in human MT4 cells assessed as virus-induced cytopathogenicity after 4 days by MTT assay; format: functional, organism-based; details: Human immunodeficiency virus 1, MT4, 96 h
# [27] = Cytotoxicity against human MT4 cells after 96 hrs by MTT assay; format: cell-based
SMILES,MIC [1] [mg/L],MIC [3] [mg/L],MIC [5] [mg/L],MIC [6] [mg/L],MIC [7] [mg/L],MIC [8] [mg/L],MIC [9] [mg/L],MIC [10] [mg/L],zone of inhibition at 400 µg/disc [11] [mm],zone of inhibition at 400 µg/disc [12] [mm],MIC [13] [mg/L],MIC [14] [mg/L],diameter of the inhibition zone (DIZ) [15],MIC [16] [mg/L],MIC [17] [mg/L],MIC [18] [mg/L],MIC [19] [mg/L],zone of inhibition at 400 µg/disc [20] [mm],MIC [21] [mg/L],MIC [23] [mg/L],further results
Fc1ccccc1NC(=S)Nc1nc[nH]n1,> 400,400,> 400,100,> 400,> 400,> 400,200,11,11,> 400,> 400,inactive,> 400,> 400,200,100,12,> 400,> 400,zone of inhibition at 400 µg/disc [2]: 19 mm; zone of inhibition at 400 µg/disc [4]: 12 mm; zone of inhibition at 400 µg/disc [22]: 12 mm; diameter of the inhibition zone (DIZ) [24]: inactive
S=C(Nc1ccccc1)Nc1nc[nH]n1,50,200,50,100,50,50,50,50,12,12,50,50,inactive,50,50,100,50,11,50,50,MIC [25]: 50 mg/L; EC50 [26]: > 100 µM; diameter of the inhibition zone (DIZ) [2]: inactive; diameter of the inhibition zone (DIZ) [4]: inactive; CC50 at 96 h [27]: > 100 µM; diameter of the inhibition zone (DIZ) [22]: inactive; diameter of the inhibition zone (DIZ) [24]: inactive
S=C(Nc1ccc(Br)cc1)Nc1nc[nH]n1,25,400,50,12.5,50,25,50,25,16,18,50,50,inactive,50,50,50,25,16,50,50,MIC [25]: 25 mg/L; EC50 [26]: > 100 µM; zone of inhibition at 400 µg/disc [2]: 22 mm; zone of inhibition at 400 µg/disc [4]: 17 mm; CC50 at 96 h [27]: > 100 µM; zone of inhibition at 400 µg/disc [22]: 16 mm; diameter of the inhibition zone (DIZ) [24]: inactive
Fc1cccc(NC(=S)Nc2nc[nH]n2)c1,25,400,24,50,12.5,12.5,12.5,50,22,14,12.5,25,inactive,12.5,12.5,50,50,18,25,12.5,zone of inhibition at 400 µg/disc [2]: 34 mm; zone of inhibition at 400 µg/disc [4]: 16 mm; zone of inhibition at 400 µg/disc [22]: 15 mm; diameter of the inhibition zone (DIZ) [24]: inactive
